{"source": "ChEMBL document CHEMBL4396947", "about": "“Synthesis and characterization of novel isoform-selective IP6K1 inhibitors” (Bioorg Med Chem Lett, 2019)", "key": {"[1]": {"molecular_target": "T1, Inositol hexakisphosphate kinase 1 (Homo sapiens, UniProt Q92551)", "assay": "Inhibition of IP6K1 (unknown origin) incubated for 30 mins using IP6 as substrate in presence of ATP by ADP-Glo reagent based luminescence assay", "conditions": "read-out: pIC50 (converted)", "outline": "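Luminescent ADP-Glo Max format adapted for IP6K, with purified enzyme and ATP at 1 mM, which is consumed as the kinase reaction proceeds. IC50 taken from the resulting inhibition data.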"}, "[2]": {"molecular_target": "T1, Inositol hexakisphosphate kinase 1", "assay": "Binding affinity to IP6K1 (unknown origin) assessed as change in melting temperature by SYPRO orange dye-based assay", "outline": "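Thermal shift format. Purified IP6K1 heated across a temperature gradient with the ligand at several concentrations. Binding read as the rise in protein melting temperature, including the maximal Tm shift (TmMax).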"}, "[3]": {"molecular_target": "T1, Inositol hexakisphosphate kinase 1", "assay": "Binding affinity to IP6K1 (unknown origin) assessed as change in melting temperature at 11.1 uM by SYPRO orange dye based assay"}, "[4]": {"assay": "Half life in human microsomes at 1 uM incubated for 5 to 60 mins in presence of NADPH by LC-MS/MS analysis", "assay_type": "ADME, Microsome"}, "[5]": {"assay": "Solubility of compound in 2% DMSO by LC-MS/MS analysis", "assay_type": "physicochemical"}, "[6]": {"assay": "Half life in mouse microsomes at 1 uM incubated for 5 to 60 mins in presence of NADPH by LC-MS/MS analysis"}}, "data": [{"smiles": "COCCNc1nc(NCCc2c[nH]c3ccc(C)cc23)nc2[nH]cnc12", "values": [{"measurement": "IC50", "setting": "[1]", "value": 123, "unit": "µM"}]}, {"smiles": "COCCNc1nc(NCCc2c[nH]c3cc(OC)ccc23)nc2[nH]cnc12", "values": [{"measurement": "ΔTm", "setting": "[2]", "value": 4.7, "unit": "°C"}, {"measurement": "IC50", "setting": "[1]", "value": 2.75, "unit": "µM"}, {"measurement": "ΔTm", "setting": "[3]", "value": 3.6, "unit": "°C"}]}, {"smiles": "O=[N+]([O-])c1ccc(CNc2nc(NCc3cccc(C(F)(F)F)c3)nc3[nH]cnc23)cc1", "values": [{"measurement": "half-life at 1 µM", "setting": "[4]", "value": 32, "unit": "min"}, {"measurement": "solubility", "setting": "[5]", "value": "Insoluble"}, {"measurement": "ΔTm", "setting": "[2]", "value": 3.3, "unit": "°C"}, {"measurement": "IC50", "setting": "[1]", "value": "> 200", "unit": "µM"}, {"measurement": "half-life at 1 µM", "setting": "[6]", "value": 9, "unit": "min"}, {"measurement": "ΔTm", "setting": "[3]", "value": 1.8, "unit": "°C"}]}, {"smiles": "FC(F)(F)c1cccc(CNc2nc(NCc3ccccc3)c3nc[nH]c3n2)c1", "values": [{"measurement": "IC50", "setting": "[1]", "value": "> 200", "unit": "µM"}]}, {"smiles": "COCCNc1nc(NCCc2c[nH]c3ccccc23)nc2[nH]cnc12", "values": [{"measurement": "ΔTm", "setting": "[2]", "value": 4.3, "unit": "°C"}, {"measurement": "IC50", "setting": "[1]", "value": 8.32, "unit": "µM"}, {"measurement": "ΔTm", "setting": "[3]", "value": 2.4, "unit": "°C"}]}, {"smiles": "COCCNc1nc(NCCc2ccccc2)nc2[nH]cnc12", "values": [{"measurement": "IC50", "setting": "[1]", "value": 79.4, "unit": "µM"}]}, {"smiles": "COCCNc1nc(NCCc2c[nH]c3ccc(OC)cc23)nc2[nH]cnc12", "values": [{"measurement": "IC50", "setting": "[1]", "value": 138, "unit": "µM"}]}, {"smiles": "COCCNc1nc(NCCc2c[nH]c3ccc(Cl)cc23)nc2[nH]cnc12", "values": [{"measurement": "IC50", "setting": "[1]", "value": 26.9, "unit": "µM"}]}, {"smiles": "COCCNc1nc(NCc2cccc(C(F)(F)F)c2)nc2[nH]cnc12", "values": [{"measurement": "IC50", "setting": "[1]", "value": 117, "unit": "µM"}]}, {"smiles": "COCCNc1nc(NCCc2c(C)[nH]c3ccccc23)nc2[nH]cnc12", "values": [{"measurement": "IC50", "setting": "[1]", "value": 1.95, "unit": "µM"}]}, {"smiles": "COCCNc1nc(NCCc2cn(C)c3ccccc23)nc2nc[nH]c12", "values": [{"measurement": "IC50", "setting": "[1]", "value": 31.6, "unit": "µM"}]}, {"smiles": "O=c1cc(CNc2nc(NCCc3c[nH]c4ccccc34)nc3[nH]cnc23)cc[nH]1", "values": [{"measurement": "IC50", "setting": "[1]", "value": 10, "unit": "µM"}]}, {"smiles": "c1ccc2c(CCNc3nc(NCc4ccc5nonc5c4)c4nc[nH]c4n3)c[nH]c2c1", "values": [{"measurement": "IC50", "setting": "[1]", "value": 151, "unit": "µM"}]}, {"smiles": "COCCNc1nc(NCCc2ccc(F)cc2)nc2[nH]cnc12", "values": [{"measurement": "IC50", "setting": "[1]", "value": 89.1, "unit": "µM"}]}, {"smiles": "N#Cc1ccc(CNc2nc(NCCc3c[nH]c4ccccc34)nc3[nH]cnc23)cc1", "values": [{"measurement": "IC50", "setting": "[1]", "value": 46.8, "unit": "µM"}]}, {"smiles": "FC(F)(F)c1cccc(CNc2nc(NCCc3ccccc3)c3nc[nH]c3n2)c1", "values": [{"measurement": "IC50", "setting": "[1]", "value": "> 200", "unit": "µM"}]}, {"smiles": "COCCNc1nc(NCCc2ccccc2OC)nc2[nH]cnc12", "values": [{"measurement": "IC50", "setting": "[1]", "value": 11.2, "unit": "µM"}]}, {"smiles": "COCCN(C)c1nc(NCCc2c[nH]c3ccccc23)nc2c1ncn2C", "values": [{"measurement": "IC50", "setting": "[1]", "value": "> 200", "unit": "µM"}]}, {"smiles": "COCCNc1nc(NCCc2cccc3ccccc23)nc2[nH]cnc12", "values": [{"measurement": "IC50", "setting": "[1]", "value": 93.3, "unit": "µM"}]}, {"smiles": "COCCNc1nc(NCCCc2c[nH]c3ccccc23)nc2[nH]cnc12", "values": [{"measurement": "IC50", "setting": "[1]", "value": 69.2, "unit": "µM"}]}, {"smiles": "COCCNc1nc(NCCc2c[nH]c3ccc(O)cc23)nc2[nH]cnc12", "values": [{"measurement": "IC50", "setting": "[1]", "value": 31.6, "unit": "µM"}]}, {"smiles": "Cc1[nH]c2ccccc2c1CCNc1nc(NCc2ccc(=O)[nH]c2)c2nc[nH]c2n1", "values": [{"measurement": "IC50", "setting": "[1]", "value": 3.02, "unit": "µM"}]}, {"smiles": "COCCNc1nc(N(C)CCc2c[nH]c3ccccc23)nc2nc[nH]c12", "values": [{"measurement": "IC50", "setting": "[1]", "value": "> 200", "unit": "µM"}]}, {"smiles": "COCCNc1nc(NCCc2c[nH]c3ccccc23)nc2cc[nH]c12", "values": [{"measurement": "IC50", "setting": "[1]", "value": "> 200", "unit": "µM"}]}, {"smiles": "COCCNc1nc(NCCc2c[nH]c3ccccc23)nc2c1ncn2C", "values": [{"measurement": "IC50", "setting": "[1]", "value": "> 200", "unit": "µM"}]}, {"smiles": "COCCNc1nc(NCCc2c[nH]cn2)nc2[nH]cnc12", "values": [{"measurement": "IC50", "setting": "[1]", "value": "> 200", "unit": "µM"}]}, {"smiles": "O=c1ccc(CNc2nc(NCCc3c[nH]c4ccccc34)nc3[nH]cnc23)c[nH]1", "values": [{"measurement": "IC50", "setting": "[1]", "value": 1.74, "unit": "µM"}]}, {"smiles": "COCCNc1nc(NCCc2c[nH]c3ccccc23)nc2[nH]ccc12", "values": [{"measurement": "IC50", "setting": "[1]", "value": "> 200", "unit": "µM"}]}]}
